Laboratory results published in ChEMBL document CHEMBL4049428, “Exploring Derivatives of Quinazoline Alkaloid l-Vasicine as Cap Groups in the Design and Biological Mechanistic Evaluation of Novel Antitumor Histone Deacetylase Inhibitors” (J Med Chem, 2017).
Calls of active or inactive are those of the source. The rule behind the calls is not given here.

Assays:
[1] = target: Histone deacetylase 8 (Homo sapiens, UniProt Q9BY41); assay: Inhibition of HDAC 8 in human HeLa nuclear extract using fluorogenic HDAC class 2A substrate measured after 60 mins by fluorometric analysis
[2] = target: Histone deacetylase 4 (Homo sapiens, UniProt P56524); assay: Inhibition of HDAC 4 in human HeLa nuclear extract using fluorogenic HDAC class 2A substrate measured after 60 mins by fluorometric analysis
[3] = test system: THP-1; assay: Cytotoxicity against human THP1 cells assessed as growth inhibition at 10 uM after 48 hrs by MTT assay; format: functional; settings: THP-1, 48 h, read-out: GI
Summary of the method: (§1)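 MTT assay, 48 h exposure; adherent lines seeded 12 h and suspension lines 4 h before compound. Media: RPMI-1640/10% FCS (THP-1, HL-60, Colo-205, Caco-2, A549), DMEM/10% FCS (A549, MIAPaCa-2, MCF-7). MTT 4 h, formazan dissolved in DMSO, absorbance 570 nm. Mean ± S.D of three experiments in triplicate; SAHA 5 µM reference.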

[4] = test system: COLO 205; assay: Cytotoxicity against human COLO205 cells assessed as growth inhibition at 10 uM after 48 hrs by MTT assay; format: functional; settings: COLO 205, 48 h, read-out: GI; summary of the method: as §1
[5] = test system: THP-1; assay: Cytotoxicity against human THP1 cells assessed as growth inhibition after 48 hrs by MTT assay; format: functional, cell-based; settings: THP-1, 48 h
[6] = test system: Caco-2; assay: Cytotoxicity against human Caco2 cells assessed as growth inhibition after 48 hrs by MTT assay; format: functional, cell-based; settings: Caco-2, 48 h
[7] = test system: A549; assay: Cytotoxicity against human A549 cells assessed as growth inhibition after 48 hrs by MTT assay; format: functional, cell-based; settings: A549, 48 h
[8] = test system: MCF-10A; assay: Cytotoxicity against human MCF10A cells assessed as growth inhibition after 48 hrs by MTT assay; format: ADME, cell-based
[9] = test system: MOLT-4; assay: Induction of mitochondrial membrane potential loss in human MOLT4 cells at 0.125 uM measured after 48 hrs by Rh123 dye-based flow cytometric analysis (reference value: 9.6%); format: functional
Summary of the method: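 Cells seeded in 6-well plates 2-4 h, then 48 h with compound; Rh-123 1 µM added for the final half hour; cells centrifuged, washed twice in PBS, resuspended in PBS, and Ψm loss quantified by flow cytometry as percentage of cells.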

[10] = test system: HL-60; assay: Induction of reactive oxygen species in human HL60 cells at 5 uM measured after 48 hrs by H2DCFDA dye-based flow cytometric analysis (reference value: 0.4%); format: functional
[11] = test system: THP-1; assay: Antimigratory activity in human THP1 cells at 0.125 uM after 48 hrs by wound healing assay; format: functional, cell-based
Summary of the method: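 THP-1 cells seeded at high density, attached overnight; monolayer scratched with a pipette tip, debris removed by PBS washes, then test compound added after wounding. Incubated 48 h under standard culture conditions (37°C, 5% CO2); wound images taken at various intervals from time zero.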

Histone deacetylase 8, sequence (Q9BY41 whole entry): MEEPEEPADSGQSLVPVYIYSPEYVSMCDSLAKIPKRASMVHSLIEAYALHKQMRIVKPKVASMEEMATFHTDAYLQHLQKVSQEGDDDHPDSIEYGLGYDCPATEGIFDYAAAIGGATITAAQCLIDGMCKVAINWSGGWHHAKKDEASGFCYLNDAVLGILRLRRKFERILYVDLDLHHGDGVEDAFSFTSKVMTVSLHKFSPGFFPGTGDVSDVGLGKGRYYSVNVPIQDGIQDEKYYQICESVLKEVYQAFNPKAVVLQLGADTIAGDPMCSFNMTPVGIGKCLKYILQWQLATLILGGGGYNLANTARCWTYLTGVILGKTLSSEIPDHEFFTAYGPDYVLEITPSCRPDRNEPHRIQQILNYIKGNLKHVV
Histone deacetylase 4, sequence (P56524 whole entry): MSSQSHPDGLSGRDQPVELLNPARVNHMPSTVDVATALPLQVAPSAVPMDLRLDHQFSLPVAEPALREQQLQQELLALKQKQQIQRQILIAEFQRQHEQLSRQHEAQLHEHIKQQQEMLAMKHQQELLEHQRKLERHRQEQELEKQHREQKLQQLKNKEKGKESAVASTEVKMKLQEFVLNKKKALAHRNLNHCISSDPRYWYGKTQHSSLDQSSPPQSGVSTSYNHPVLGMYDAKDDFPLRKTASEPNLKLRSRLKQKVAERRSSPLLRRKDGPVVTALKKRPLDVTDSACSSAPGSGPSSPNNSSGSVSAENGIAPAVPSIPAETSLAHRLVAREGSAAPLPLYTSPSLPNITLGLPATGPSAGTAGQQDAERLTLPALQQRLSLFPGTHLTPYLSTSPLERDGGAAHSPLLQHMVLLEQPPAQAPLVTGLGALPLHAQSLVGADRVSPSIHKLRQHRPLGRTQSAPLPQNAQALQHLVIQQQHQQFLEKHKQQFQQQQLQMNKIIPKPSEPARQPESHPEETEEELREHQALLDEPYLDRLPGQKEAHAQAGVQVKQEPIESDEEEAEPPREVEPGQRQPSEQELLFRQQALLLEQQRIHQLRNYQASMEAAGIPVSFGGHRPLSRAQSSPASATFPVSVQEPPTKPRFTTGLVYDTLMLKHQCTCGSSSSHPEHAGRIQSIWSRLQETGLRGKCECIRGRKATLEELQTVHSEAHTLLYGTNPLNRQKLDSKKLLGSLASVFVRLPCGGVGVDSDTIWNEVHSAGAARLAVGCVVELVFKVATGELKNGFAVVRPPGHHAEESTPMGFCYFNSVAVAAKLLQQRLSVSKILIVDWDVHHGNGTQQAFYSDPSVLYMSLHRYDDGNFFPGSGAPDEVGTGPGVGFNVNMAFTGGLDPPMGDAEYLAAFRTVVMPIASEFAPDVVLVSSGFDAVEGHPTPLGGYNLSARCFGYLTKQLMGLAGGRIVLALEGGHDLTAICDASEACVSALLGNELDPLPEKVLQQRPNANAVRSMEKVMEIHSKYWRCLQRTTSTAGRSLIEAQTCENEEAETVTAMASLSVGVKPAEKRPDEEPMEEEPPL

`O=C(CCCCCCC(=O)Nc1ccccc1CN1CC[C@H](O)C1)NO` was tested, and the IC50 [1] was 0.211 µM, the IC50 [2] was 7.12 µM and the inhibition of growth at 10 µM [3] was 94%. The inhibition of growth at 10 µM [4] was 92%, the IC50 [5] was 1.3 µM and the IC50 [6] was 6 µM. For the same molecule, the IC50 [7] was 7 µM, the IC50 [8] was 37 µM and the Activity [9] was 2.4%. For the same molecule, the Activity [10] was 0% and the Activity [11] was “Active”.
